Measured values as given in ChEMBL document CHEMBL3044914, “Synthesis of novel 12-aryl-8,9,10,12-tetrahydrobenzo[a]xanthene-11-thiones and evaluation of their biocidal effects” (2012).
In brackets after ≈: the same amount, converted by molar mass.

Legend:
[1] = Inhibition of soil urease assessed as urea-N level at 1% compound level measured after 9 hr; conditions: concentration not given here
In short: (§1)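 Soil from cultivated institute farm fields, 50 g air-dried per beaker, moisture kept daily with distilled water. Compound in acetone added at 1% of applied urea-N (0.1 mg); urea-alone control; completely randomized design, three replicates. 5 g samples taken at 9 and 27 h, extracted with 1 M sodium sulfate containing phenyl mercuric acetate to stop hydrolysis; urea-N estimated.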

[2] = Inhibition of soil urease assessed as urea-N level at 1% compound level measured after 27 hr; conditions: concentration not given here; in short: as §1
Spodoptera litura [3] = assay: Insect growth regulatory activity against Spodoptera litura third-instar larvae assessed as growth inhibition index at 0.1% measured after 24 hr post compound treatment by leaf-dip method; assay type: functional
Spodoptera litura [4] = assay: Insect growth regulatory activity against Spodoptera litura third-instar larvae assessed as normal adult level at 0.1% measured after 24 hr post compound treatment by leaf-dip method; assay type: functional
Spodoptera litura [5] = assay: Insect growth regulatory activity against Spodoptera litura third-instar larvae assessed as abnormal or dead larva level at 0.1% measured after 24 hr post compound treatment by leaf-dip method; assay type: functional
In short: (§2)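 Third-instar larvae were reared on artificial diet, newly moulted and pre-weighed at 30–40 mg. The 0.1% solution was a stock, applied at different concentrations. Leaves on moistened filter paper in Petri dishes were sprayed with the test solution and dried. Ten larvae were placed per dish, in triplicate, with carrier-solvent controls. Larval weight, mortality, pupation, deformed pupae, intermediates, adult emergence and deformed adults were recorded after 24 h.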

Spodoptera litura [6] = assay: Insect growth regulatory activity against Spodoptera litura third-instar larvae assessed as abnormal pupa or dead pupa level at 0.1% measured after 24 hr post compound treatment by leaf-dip method; assay type: functional; in short: as §2
Spodoptera litura [7] = assay: Insect growth regulatory activity against Spodoptera litura third-instar larvae assessed as mortality at 0.1% measured after 24 hr post compound treatment by leaf-dip method; assay type: functional; in short: as §2
Spodoptera litura [8] = assay: Insecticidal activity against Spodoptera litura third-instar larvae fed on 0.1% compound pre-treated castor leaves assessed as mortality after 24 hr post compound treatment by feeding method; assay type: functional
In short: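 Castor leaf was dipped for 2 s in a 0.1% solution, air-dried and placed on moist filter paper in 9 cm Petri plates. Third-instar larvae aged 7 ± 1 day were prestarved 4 h and released singly into each plate. There were thirty replications per treatment, with a solvent control. Mortality was scored at 24 h.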

Spodoptera litura [9] = assay: Insecticidal activity against Spodoptera litura third-instar larvae exposed to 0.1% compound on ventral side of larvae assessed as mortality after 24 hr post compound treatment by contact method; assay type: functional
In short: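 Topical treatment of third-instar larvae aged 7 ± 1 day. Each treatment was run in triplicate with solvent as control. Mortality was recorded after 24 h.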

Alternaria porri = assay: Antifungal activity against Alternaria porri by food poison technique; assay type: functional; conditions: read-out: ED50 (the source's name)
Fusarium oxysporum = assay: Antifungal activity against Fusarium oxysporum by food poison technique; assay type: functional; conditions: read-out: ED50 (the source's name)
Athelia rolfsii = assay: Antifungal activity against Athelia rolfsii by food poison technique; assay type: functional; conditions: Agroathelia rolfsii; read-out: ED50 (the source's name)
Macrophomina phaseolina = assay: Antifungal activity against Rhizoctonia bataticola by food poison technique; assay type: functional; conditions: read-out: ED50 (the source's name)

Compound	inhibition [1]	inhibition [2]	growth inhibition (GI) (Spodoptera litura [3])	Activity (Spodoptera litura [4])	Activity (Spodoptera litura [5])	Activity (Spodoptera litura [6])	mortality (Spodoptera litura [7])	mortality (Spodoptera litura [8])	mortality (Spodoptera litura [9])	EC50 (Alternaria porri)	EC50 (Fusarium oxysporum)	EC50 (Athelia rolfsii)	EC50 (Macrophomina phaseolina)
COc1ccccc1C1C2=C(CC(C)(C)CC2=S)Oc2ccc3ccccc3c21 (stereo unspecified)	24%	6%	60%	40%	20%	10%	30%	30%	15%	418 µg/mL (≈ 1040 µM)	336 µg/mL (≈ 838 µM)	324 µg/mL (≈ 810 µM)	484 µg/mL (≈ 1210 µM)
S=C1CCCC2=C1C(c1ccccc1)c1c(ccc3ccccc13)O2 (stereo unspecified)	47%	22%	50%	50%	0%	10%	40%	30%	10%	210 µg/mL (≈ 613 µM)	287 µg/mL (≈ 839 µM)	500 µg/mL (≈ 1460 µM)	438 µg/mL (≈ 1280 µM)
CC1(C)C(C=C(Cl)Cl)C1C(=O)OC(C#N)c1cccc(Oc2ccccc2)c1 (stereo not drawn) [ALPHA-CYPERMETHRIN]									100%				
CC1(C)CC(=S)C2=C(C1)Oc1ccc3ccccc3c1C2c1cccc(Br)c1 (stereo unspecified)	15%	6%	100%	0%	50%		50%	10%	30%	321 µg/mL (≈ 714 µM)	310 µg/mL (≈ 689 µM)	478 µg/mL (≈ 1060 µM)	475 µg/mL (≈ 1060 µM)
Cc1ccc(C2C3=C(CC(C)(C)CC3=S)Oc3ccc4ccccc4c32)cc1 (stereo unspecified)	33%	12%	50%	50%	10%	10%	30%	20%	10%	385 µg/mL (≈ 1000 µM)	410 µg/mL (≈ 1070 µM)	321 µg/mL (≈ 834 µM)	489 µg/mL (≈ 1270 µM)
S=C1CCCC2=C1C(c1ccccc1Br)c1c(ccc3ccccc13)O2 (stereo unspecified)	1%	-2%	25%	75%	20%	5%	0%	90%	50%	136 µg/mL (≈ 322 µM)	148 µg/mL (≈ 352 µM)	225 µg/mL (≈ 535 µM)	286 µg/mL (≈ 678 µM)
CC1(C)CC(=S)C2=C(C1)Oc1ccc3ccccc3c1C2c1ccc(F)cc1 (stereo unspecified)	-3%	0%	50%	50%		0%	0%	40%	10%	199 µg/mL (≈ 511 µM)	260 µg/mL (≈ 670 µM)	358 µg/mL (≈ 922 µM)	345 µg/mL (≈ 888 µM)
CC1(C)CC(=S)C2=C(C1)Oc1ccc3ccccc3c1C2c1ccc(Cl)cc1 (stereo unspecified)	35%	18%	70%	30%	10%	20%	40%	40%	30%	311 µg/mL (≈ 767 µM)	245 µg/mL (≈ 606 µM)	280 µg/mL (≈ 692 µM)	334 µg/mL (≈ 825 µM)
CC1(C)CC(=S)C2=C(C1)Oc1ccc3ccccc3c1C2c1ccc2ccccc2c1 (stereo unspecified)	1%	3%	30%	70%	20%	10%	0%	80%	0%	165 µg/mL (≈ 393 µM)	189 µg/mL (≈ 448 µM)	199 µg/mL (≈ 473 µM)	244 µg/mL (≈ 580 µM)
CC1(C)CC(=S)C2=C(C1)Oc1ccc3ccccc3c1C2c1ccccc1 (stereo unspecified)	5%	5%	75%	35%	0%	15%	50%	20%	20%	336 µg/mL (≈ 906 µM)	326 µg/mL (≈ 879 µM)	525 µg/mL (≈ 1420 µM)	570 µg/mL (≈ 1540 µM)
COc1cc(C2C3=C(CC(C)(C)CC3=S)Oc3ccc4ccccc4c32)ccc1O (stereo unspecified)	-6%	12%	30%	70%	0%	20%	10%	10%	0%	433 µg/mL (≈ 1040 µM)	438 µg/mL (≈ 1050 µM)	670 µg/mL (≈ 1610 µM)	567 µg/mL (≈ 1360 µM)
S=C1CCCC2=C1C(c1cccc(Cl)c1)c1c(ccc3ccccc13)O2 (stereo unspecified)	6%	2%	60%	40%	20%	10%	30%	60%	30%	268 µg/mL (≈ 712 µM)	320 µg/mL (≈ 850 µM)	426 µg/mL (≈ 1130 µM)	380 µg/mL (≈ 1010 µM)
O=[N+]([O-])c1ccc(C2C3=C(CCCC3=S)Oc3ccc4ccccc4c32)cc1 (stereo unspecified)	1%	-1%	80%	20%	10%		50%	70%	0%	212 µg/mL (≈ 547 µM)	358 µg/mL (≈ 923 µM)	670 µg/mL (≈ 1730 µM)	555 µg/mL (≈ 1430 µM)
CC1(C)CC(=S)C2=C(C1)Oc1ccc3ccccc3c1C2c1cccs1 (stereo unspecified)	4%	-8%	35%	65%	0%	20%	15%	10%	0%	456 µg/mL (≈ 1210 µM)	375 µg/mL (≈ 997 µM)	457 µg/mL (≈ 1210 µM)	590 µg/mL (≈ 1570 µM)
CCCCC(O)(Cn1cncn1)c1ccc(Cl)cc1Cl (stereo unspecified) [HEXACONAZOLE]										25.5 µg/mL (≈ 81.3 µM)	20.6 µg/mL (≈ 65.4 µM)	13 µg/mL (≈ 41.2 µM)	334 µg/mL (≈ 1060 µM)
